The text below walks through data of ChEMBL document CHEMBL5360615, “Pharmacological and Physicochemical Properties Optimization for Dual-Target Dopamine D3 (D3R) and μ-Opioid (MOR) Receptor Ligands as Potentially Safer Analgesics” (J Med Chem, 2023).

Each structure is given as a SMILES string. The source made the active and inactive calls. No cut-off for these calls is given here.

In test [1] the target is T1, Mu-type opioid receptor (Mus musculus, UniProt P42866). Briefly: (§1) Partial agonist activity at Rluc8 fused mouse MOR transfected in HEK293T cells assessed as Nb33 recruitment using coelenterazine as substrate incubated for 40 mins by BRET assay. In kind it is functional, cell-based. Summed up:
(§2)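 HEK293T cells transiently transfected with BRET sensors (DNA:PEI 1:6), plated into poly-D-lysine plates and assayed 48 h post-transfection. Cells washed and held in D-PBS 30 min at 37 °C. Coelenterazine h 5 μM final; ligands 10 μM to 0.01 nM. At least three independent experiments in duplicate.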

The target of test [2] is T1, Mu-type opioid receptor. Briefly: (§3) Partial agonist activity at Rluc8 fused mouse MOR transfected in HEK293T cells coexpressing wild type GRK2 assessed as arrestin-3 recruitment using coelenterazine as substrate incubated for 40 mins by BRET assay. In kind it is functional, cell-based. Summed up:
as §2

The target in test [3] is T1, Mu-type opioid receptor. The test is described as follows: (§4) Partial agonist activity at SNAP-tagged mouse MOR transfected in HEK293T cells coexpressing wild type Galpha-i2, venus-tagged Gbeta-1 (156 to 239 residues), venus-tagged Ggamma2 (1 to 155 residues) and Rluc8 fused masGRK3ct assessed as Galpha-i2 activation using coelenterazine as substrate incubated for 40 mins by BRET based GPA assay. The format is functional, cell-based. In short, it runs like this: as §2
On the technique in general: Bioluminescence resonance energy transfer reports proximity on the nanometre scale.

The target in test [4] is T2, D(3) dopamine receptor (Homo sapiens, UniProt P35462). The test is described as follows: Displacement of [3H]N-methylspiperone from human D3R receptor expressed in HEK293T cell membrane assessed as inhibition constant incubated for 60 mins by MicroBeta scintillation counting method. The format is cell membranes. (In general: In a radioligand displacement assay an active substance lowers the binding of a labelled ligand.)

A further test addresses D(2) dopamine receptor (Homo sapiens, UniProt P14416). Briefly: Displacement of [3H]N-methylspiperone from human D2L receptor expressed in HEK293T cell membrane assessed as inhibition constant incubated for 60 mins by MicroBeta scintillation counting method. The format is cell membranes.
Test [5] addresses Mu-type opioid receptor (Mus musculus) (UniProt P42866). Briefly: Partial agonist activity at Rluc8 fused mouse MOR transfected in HEK293T cells assessed as Nb33 recruitment at 10 uM using coelenterazine as substrate incubated for 40 mins by BRET assay relative to control. The format is functional, cell-based. In short, it runs like this:
as §2

Test [6] has as its target Mu-type opioid receptor (Homo sapiens, UniProt P35372). Briefly: Displacement of [3H]-DAMGO from human MOR receptor expressed in HEK293T cell membrane assessed as inhibition constant incubated for 60 mins by MicroBeta scintillation counting method. The format is cell membranes. In short, it runs like this:
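HEK293 cells stably expressing human MOR, grown in DMEM with 10% FBS and hygromycin B; membranes prepared from confluent cells. Binding buffer 50 mM Tris, 5 mM MgCl2, pH 7.4. Nonspecific binding with 10 μM naloxone. 60 min at RT, then GF/C filtration.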

Test [7] has as its target Mu-type opioid receptor (Mus musculus) (UniProt P42866). Briefly: Partial agonist activity at Rluc8 fused mouse MOR transfected in HEK293T cells coexpressing wild type GRK2 assessed as arrestin-3 recruitment at 10 uM using coelenterazine as substrate incubated for 40 mins by BRET assay relative to control. In kind it is functional, cell-based. In short, it runs like this:
(§5)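 HEK293T cells transiently transfected with BRET sensors (DNA:PEI 1:6), plated into poly-D-lysine plates and assayed 48 h post-transfection. Cells washed and held in D-PBS 30 min at 37 °C. Coelenterazine h 5 μM final; ligands 10 μM to 0.01 nM. […] At least three independent experiments in duplicate.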

The target of test [8] is T2, D(3) dopamine receptor. The test is described as follows: Partial agonist activity at SNAP-tagged human D3R receptor transfected in HEK293T cells coexpressing wild type Galpha-oA, venus-tagged Gbeta-1 (156 to 239 residues), venus-tagged Ggamma2 (1 to 155 residues) and Rluc8 fused masGRK3ct assessed as Galpha-oA activation using coelenterazine as substrate incubated for 40 mins by BRET based GPA assay. The format is functional, cell-based.

For test [9], the target named is Mu-type opioid receptor (Mus musculus) (UniProt P42866). The test is described as follows: Partial agonist activity at SNAP-tagged mouse MOR transfected in HEK293T cells coexpressing wild type Galpha-i2, venus-tagged Gbeta-1 (156 to 239 residues), venus-tagged Ggamma2 (1 to 155 residues) and Rluc8 fused masGRK3ct assessed as Galpha-i2 activation at 10 uM using coelenterazine as substrate incubated for 40 mins by BRET based GPA assay relative to control. In kind it is functional, cell-based. In short, it runs like this:
as §2

For test [10] the target is unchanged. The description is as §1. In kind it is functional, cell-based. In short, it runs like this: as §2
The target is the same in test [11]. The description is as §3. The format is functional, cell-based. In short, it runs like this:
as §2

Test [12] shares this target. Described as §4. The format is functional, cell-based. In short, it runs like this: as §2
Test [13] concerns the target T2, D(3) dopamine receptor. The test is described as follows: Antagonist activity at SNAP-tagged human D3R receptor transfected in HEK293T cells coexpressing wild type Galpha-oA, venus-tagged Gbeta-1 (156 to 239 residues), venus-tagged Ggamma2 (1 to 155 residues) and Rluc8 fused masGRK3ct assessed as Galpha-oA activation using coelenterazine as substrate incubated for 40 mins in presence of quinpirole by BRET based GPA assay. The format is functional, cell-based.

For test [14], the target named is Mu-type opioid receptor (Mus musculus) (UniProt P42866). The test is described as follows: Agonist activity at SNAP-tagged mouse MOR transfected in HEK293T cells coexpressing wild type Galpha-i2, venus-tagged Gbeta-1 (156 to 239 residues), venus-tagged Ggamma2 (1 to 155 residues) and Rluc8 fused masGRK3ct assessed as Galpha-i2 activation at 10 uM using coelenterazine as substrate incubated for 40 mins by BRET based GPA assay relative to control. As to conditions: filed as agonist. In kind it is functional, cell-based. Summed up:
as §5

Test [15] shares this target. The test is described as follows: Agonist activity at Rluc8 fused mouse MOR transfected in HEK293T cells assessed as Nb33 recruitment at 10 uM using coelenterazine as substrate incubated for 40 mins by BRET assay relative to control. In kind it is functional, cell-based. Summed up:
as §5

Test [16] concerns the target T1, Mu-type opioid receptor. The test is described as follows: Agonist activity at SNAP-tagged mouse MOR transfected in HEK293T cells coexpressing wild type Galpha-i2, venus-tagged Gbeta-1 (156 to 239 residues), venus-tagged Ggamma2 (1 to 155 residues) and Rluc8 fused masGRK3ct assessed as Galpha-i2 activation using coelenterazine as substrate incubated for 40 mins by BRET based GPA assay. In kind it is functional, cell-based. Summed up: as §2

The target of test [17] is T1, Mu-type opioid receptor. The test is described as follows: Agonist activity at Rluc8 fused mouse MOR transfected in HEK293T cells coexpressing wild type GRK2 assessed as arrestin-3 recruitment using coelenterazine as substrate incubated for 40 mins by BRET assay. The format is functional, cell-based. In short, it runs like this: as §2
For orientation: Activated receptors often draw arrestin, which recruitment assays turn into a signal.

In test [18] the target is T1, Mu-type opioid receptor. Briefly: Agonist activity at Rluc8 fused mouse MOR transfected in HEK293T cells assessed as Nb33 recruitment using coelenterazine as substrate incubated for 40 mins by BRET assay. The format is functional, cell-based. Summed up:
as §2

The target in test [19] is Mu-type opioid receptor (Mus musculus) (UniProt P42866). Briefly: Agonist activity at Rluc8 fused mouse MOR transfected in HEK293T cells coexpressing wild type GRK2 assessed as arrestin-3 recruitment at 10 uM using coelenterazine as substrate incubated for 40 mins by BRET assay relative to control. The conditions noted are these: filed as agonist. In kind it is functional, cell-based. In short, it runs like this:
as §5

Sequence of Mu-type opioid receptor (Homo sapiens, UniProt P35372) (P35372 whole entry): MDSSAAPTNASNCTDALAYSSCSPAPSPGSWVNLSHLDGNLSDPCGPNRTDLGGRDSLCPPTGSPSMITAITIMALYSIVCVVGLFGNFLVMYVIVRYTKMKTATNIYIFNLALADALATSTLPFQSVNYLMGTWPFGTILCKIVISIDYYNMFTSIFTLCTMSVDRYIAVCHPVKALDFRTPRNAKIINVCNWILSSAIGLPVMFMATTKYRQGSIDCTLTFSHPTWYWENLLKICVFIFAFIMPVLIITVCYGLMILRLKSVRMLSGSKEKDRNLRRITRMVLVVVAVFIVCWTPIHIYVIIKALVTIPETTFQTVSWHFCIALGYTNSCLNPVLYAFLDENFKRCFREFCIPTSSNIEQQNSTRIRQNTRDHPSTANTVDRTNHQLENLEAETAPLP
Sequence of D(2) dopamine receptor (P14416 whole entry, the tested form may be a part): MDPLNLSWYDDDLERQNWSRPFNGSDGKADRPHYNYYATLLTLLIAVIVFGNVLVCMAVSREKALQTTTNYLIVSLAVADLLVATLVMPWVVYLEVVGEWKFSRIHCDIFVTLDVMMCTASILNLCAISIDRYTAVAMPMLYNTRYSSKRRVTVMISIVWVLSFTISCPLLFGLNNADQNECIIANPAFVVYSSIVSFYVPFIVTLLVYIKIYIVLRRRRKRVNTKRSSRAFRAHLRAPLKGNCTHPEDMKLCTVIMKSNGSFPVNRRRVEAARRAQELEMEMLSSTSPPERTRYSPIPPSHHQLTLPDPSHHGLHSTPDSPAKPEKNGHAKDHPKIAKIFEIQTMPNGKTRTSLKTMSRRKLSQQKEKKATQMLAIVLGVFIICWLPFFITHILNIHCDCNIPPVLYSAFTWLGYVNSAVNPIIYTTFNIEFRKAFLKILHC
T2 sequence (P35462 whole entry): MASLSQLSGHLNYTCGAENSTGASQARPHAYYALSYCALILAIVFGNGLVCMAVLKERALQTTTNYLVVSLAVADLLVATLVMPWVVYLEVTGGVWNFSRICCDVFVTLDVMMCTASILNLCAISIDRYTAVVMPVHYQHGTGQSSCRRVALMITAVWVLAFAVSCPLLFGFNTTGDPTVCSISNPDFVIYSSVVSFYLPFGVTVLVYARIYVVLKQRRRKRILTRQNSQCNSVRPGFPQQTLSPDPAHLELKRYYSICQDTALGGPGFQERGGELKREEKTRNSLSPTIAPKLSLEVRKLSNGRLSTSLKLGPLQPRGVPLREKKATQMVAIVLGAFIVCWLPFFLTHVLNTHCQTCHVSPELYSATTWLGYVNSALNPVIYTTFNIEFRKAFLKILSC
Sequence of Mu-type opioid receptor (Mus musculus) (P42866 whole entry, the tested form may be a part): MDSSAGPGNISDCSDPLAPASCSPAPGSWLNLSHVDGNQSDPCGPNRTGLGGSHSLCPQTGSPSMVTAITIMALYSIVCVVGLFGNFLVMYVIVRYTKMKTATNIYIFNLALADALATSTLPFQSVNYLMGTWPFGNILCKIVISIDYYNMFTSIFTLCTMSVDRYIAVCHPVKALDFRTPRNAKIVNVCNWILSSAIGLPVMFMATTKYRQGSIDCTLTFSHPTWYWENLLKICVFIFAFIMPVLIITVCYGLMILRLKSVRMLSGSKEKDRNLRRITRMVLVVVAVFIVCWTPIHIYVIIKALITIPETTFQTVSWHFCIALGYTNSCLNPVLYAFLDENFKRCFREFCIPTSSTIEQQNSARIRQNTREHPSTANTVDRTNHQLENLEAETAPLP
T1 sequence (P42866 whole entry, the tested form may be a part): as above

A word on the Ki: it is a measure of affinity in units of concentration, obtained from inhibition or displacement. As usually defined, the Emax is the size of the effect at its maximum, as opposed to the concentration needed. As for `CN(C)C(=O)C(CCN1CCC(CCN2CCN(c3cccc(Cl)c3Cl)CC2)C1)(c1ccccc1)c1ccccc1` (stereo not drawn), the EC50 amounted to 658 nM on Mu-type opioid receptor [1], 470 nM on Mu-type opioid receptor [2], 158 nM on Mu-type opioid receptor [3] and 41.7 nM on D(3) dopamine receptor [8]. Moreover, the values for the Ki at D(3) dopamine receptor [4], on D(2) dopamine receptor and at Mu-type opioid receptor [6] were 20.2 nM, 117 nM and 23.5 nM, respectively. Besides, the Emax in [5] was found to be 14.6%; in [7] it was 10.5%; in test [9] (filed as partial agonist), 85.4%.
A word on the IC50: it is the point on the concentration scale where inhibition reaches its midpoint. For `CN(C)C(=O)C(CCN1C[C@H](F)C[C@H]1C(=O)NCCCCN1CCN(c2nsc3ccccc23)CC1)(c1ccccc1)c1ccccc1`, the outcome in test [10], in [11], in test [12], in test [7] and in test [9] was inactive. Besides, the Ki came out at 53 nM at D(3) dopamine receptor [4], 322 nM at D(2) dopamine receptor and 146 nM on Mu-type opioid receptor [6]. Moreover, the Emax result in [5] is “inactive”. Also, the EC50 at D(3) dopamine receptor [13] was 90.9 nM. Besides, the IC50 on D(3) dopamine receptor [13] is 91.2 nM.
With `Clc1ccc([C@@H]2C[C@H]2NCCC2(c3ccccn3)CCOC3(CCCC3)C2)cc1` (relative stereo), the Emax in test [14] came to 97.6%; in test [15] it was 24.9%; in test [19] it was 51.3%. Moreover, the Ki was found to be 361 nM at D(3) dopamine receptor [4], 5520 nM at D(2) dopamine receptor and 85.2 nM on Mu-type opioid receptor [6]. The EC50 at Mu-type opioid receptor [16] (read-out: EC50) was 73.4 nM; on Mu-type opioid receptor [16] (read-out: pEC50 (converted)), 72.4 nM; at Mu-type opioid receptor [17], 261 nM; on Mu-type opioid receptor [18] it was 406 nM; on D(3) dopamine receptor [13] it was 271 nM. At D(3) dopamine receptor [13], the concentration for half-maximal inhibition (IC50) is 269 nM.
